In PMC4401146 (Journal of Cellular and Molecular Medicine, 2008) one finds Ki data, which are given here for one substance.

Holding throughout (type): biochemical
One test deals with T1, PMCA2 (Homo sapiens, UniProt Q01814).
T1 sequence (Q01814 1-1243): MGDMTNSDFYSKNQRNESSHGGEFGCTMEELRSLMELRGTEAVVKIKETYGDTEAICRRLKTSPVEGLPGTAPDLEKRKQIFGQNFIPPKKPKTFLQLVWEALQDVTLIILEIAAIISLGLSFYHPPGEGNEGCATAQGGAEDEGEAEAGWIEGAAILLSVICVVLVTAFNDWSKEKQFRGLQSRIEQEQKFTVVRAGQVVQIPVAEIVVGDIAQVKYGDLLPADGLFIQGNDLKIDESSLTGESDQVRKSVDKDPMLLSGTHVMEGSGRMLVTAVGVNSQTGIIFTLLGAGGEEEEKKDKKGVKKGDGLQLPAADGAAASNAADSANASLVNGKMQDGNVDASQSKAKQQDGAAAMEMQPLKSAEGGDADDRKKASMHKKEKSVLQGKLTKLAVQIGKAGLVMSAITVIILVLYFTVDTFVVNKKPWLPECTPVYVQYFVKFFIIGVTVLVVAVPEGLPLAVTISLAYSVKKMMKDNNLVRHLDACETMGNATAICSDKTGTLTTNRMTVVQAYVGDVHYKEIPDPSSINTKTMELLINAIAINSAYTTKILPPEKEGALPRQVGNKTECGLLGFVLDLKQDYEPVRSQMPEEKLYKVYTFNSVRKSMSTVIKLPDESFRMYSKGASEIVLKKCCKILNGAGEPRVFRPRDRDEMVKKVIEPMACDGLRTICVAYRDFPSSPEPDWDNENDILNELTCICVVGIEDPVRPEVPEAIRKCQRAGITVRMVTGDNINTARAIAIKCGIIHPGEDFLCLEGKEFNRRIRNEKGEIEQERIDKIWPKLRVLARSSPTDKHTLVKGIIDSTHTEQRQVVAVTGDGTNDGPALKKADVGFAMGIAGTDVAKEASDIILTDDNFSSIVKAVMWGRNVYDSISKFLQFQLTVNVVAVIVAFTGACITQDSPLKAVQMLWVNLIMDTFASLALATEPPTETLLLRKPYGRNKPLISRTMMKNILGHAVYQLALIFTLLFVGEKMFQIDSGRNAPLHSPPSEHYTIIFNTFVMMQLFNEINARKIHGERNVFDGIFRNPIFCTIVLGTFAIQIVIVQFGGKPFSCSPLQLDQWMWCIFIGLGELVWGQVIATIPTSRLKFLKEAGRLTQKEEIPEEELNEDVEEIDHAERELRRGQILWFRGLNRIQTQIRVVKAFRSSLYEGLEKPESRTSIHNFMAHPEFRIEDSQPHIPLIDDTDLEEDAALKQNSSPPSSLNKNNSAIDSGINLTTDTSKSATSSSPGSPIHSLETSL
The experiment in a line: Ca2+-Mg2+-ATPase of microsomes from overexpressing insect cells sf9. The method in brief:
(§1)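 Sources: a plasma membrane-enriched fraction from rabbit duodenal mucosa, rich in PMCA1 with little PMCA4, and microsomes from baculovirus-infected Sf9 cells expressing PMCA2 or PMCA3. Activity was followed by NADH loss in a coupled assay at 37°C: basal Mg2+-ATPase, then CaCl2 added, difference taken. Each day's mean control activity was 100%. Ki was fitted by non-linear regression; 3–4 measurements over 2–4 days.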

Another test addresses T2, PMCA1 (Oryctolagus cuniculus, UniProt Q00804).
T2 sequence (Q00804 1-1220): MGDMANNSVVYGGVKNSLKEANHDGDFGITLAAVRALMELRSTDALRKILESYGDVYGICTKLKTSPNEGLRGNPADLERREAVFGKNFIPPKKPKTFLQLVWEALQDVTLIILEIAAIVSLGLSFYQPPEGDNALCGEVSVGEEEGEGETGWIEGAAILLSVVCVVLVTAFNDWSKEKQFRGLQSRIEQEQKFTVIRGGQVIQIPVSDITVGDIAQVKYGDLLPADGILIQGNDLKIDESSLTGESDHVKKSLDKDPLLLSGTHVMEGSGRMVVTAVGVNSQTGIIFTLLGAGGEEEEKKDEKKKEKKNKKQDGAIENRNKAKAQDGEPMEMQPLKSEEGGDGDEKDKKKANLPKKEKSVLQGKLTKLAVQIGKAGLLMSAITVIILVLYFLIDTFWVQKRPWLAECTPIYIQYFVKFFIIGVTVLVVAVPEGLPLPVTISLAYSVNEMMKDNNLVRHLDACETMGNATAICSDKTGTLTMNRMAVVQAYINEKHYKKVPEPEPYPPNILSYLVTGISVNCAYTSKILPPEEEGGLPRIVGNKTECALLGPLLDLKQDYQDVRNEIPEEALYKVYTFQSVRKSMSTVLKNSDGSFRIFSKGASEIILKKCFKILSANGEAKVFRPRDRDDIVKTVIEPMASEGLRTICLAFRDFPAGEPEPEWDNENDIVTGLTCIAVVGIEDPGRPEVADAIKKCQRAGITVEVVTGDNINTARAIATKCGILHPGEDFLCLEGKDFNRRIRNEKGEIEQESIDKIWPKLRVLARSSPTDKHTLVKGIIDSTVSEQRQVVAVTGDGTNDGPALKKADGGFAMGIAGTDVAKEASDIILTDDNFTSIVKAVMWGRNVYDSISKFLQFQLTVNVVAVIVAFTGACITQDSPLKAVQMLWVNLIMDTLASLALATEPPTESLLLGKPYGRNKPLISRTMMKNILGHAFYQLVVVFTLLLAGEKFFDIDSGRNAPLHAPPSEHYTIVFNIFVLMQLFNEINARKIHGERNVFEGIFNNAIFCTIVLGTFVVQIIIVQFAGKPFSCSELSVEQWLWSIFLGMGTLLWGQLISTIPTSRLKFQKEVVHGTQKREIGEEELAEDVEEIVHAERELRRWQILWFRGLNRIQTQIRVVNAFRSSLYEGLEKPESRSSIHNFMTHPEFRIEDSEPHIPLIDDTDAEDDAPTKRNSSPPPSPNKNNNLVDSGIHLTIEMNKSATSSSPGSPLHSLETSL
Put plainly: Ca2+-Mg2+-ATPase of rabbit duodenal mucosal PM rich fraction. Put shortly:
as §1

For another test, the target named is PMCA4 (Homo sapiens, UniProt P23634). Put plainly: PMCA Ca2+-Mg2+-ATPase in human erythrocyte ghosts, coupled enzyme assay. Put shortly:
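Human erythrocyte leaky ghosts were EDTA-washed to strip calmodulin; 0.2–0.4 mg protein per assay. Pyruvate kinase–LDH coupled NADH assay at 37°C in 30 mM imidazole-HCl pH 7.0 with 0.1 mM ouabain, 6 mM MgCl2, 0.5 mM ATP, 0.5 mM EGTA and 4 μg/ml calmodulin. Basal Mg2+-ATPase was subtracted from activity after CaCl2 addition. Ki came from a non-linear fit, saturating substrates; 3–4 measurements over 2–4 days.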

The target of the next test is T3, PMCA3 (Homo sapiens, UniProt Q16720).
T3 sequence (Q16720 1-1220): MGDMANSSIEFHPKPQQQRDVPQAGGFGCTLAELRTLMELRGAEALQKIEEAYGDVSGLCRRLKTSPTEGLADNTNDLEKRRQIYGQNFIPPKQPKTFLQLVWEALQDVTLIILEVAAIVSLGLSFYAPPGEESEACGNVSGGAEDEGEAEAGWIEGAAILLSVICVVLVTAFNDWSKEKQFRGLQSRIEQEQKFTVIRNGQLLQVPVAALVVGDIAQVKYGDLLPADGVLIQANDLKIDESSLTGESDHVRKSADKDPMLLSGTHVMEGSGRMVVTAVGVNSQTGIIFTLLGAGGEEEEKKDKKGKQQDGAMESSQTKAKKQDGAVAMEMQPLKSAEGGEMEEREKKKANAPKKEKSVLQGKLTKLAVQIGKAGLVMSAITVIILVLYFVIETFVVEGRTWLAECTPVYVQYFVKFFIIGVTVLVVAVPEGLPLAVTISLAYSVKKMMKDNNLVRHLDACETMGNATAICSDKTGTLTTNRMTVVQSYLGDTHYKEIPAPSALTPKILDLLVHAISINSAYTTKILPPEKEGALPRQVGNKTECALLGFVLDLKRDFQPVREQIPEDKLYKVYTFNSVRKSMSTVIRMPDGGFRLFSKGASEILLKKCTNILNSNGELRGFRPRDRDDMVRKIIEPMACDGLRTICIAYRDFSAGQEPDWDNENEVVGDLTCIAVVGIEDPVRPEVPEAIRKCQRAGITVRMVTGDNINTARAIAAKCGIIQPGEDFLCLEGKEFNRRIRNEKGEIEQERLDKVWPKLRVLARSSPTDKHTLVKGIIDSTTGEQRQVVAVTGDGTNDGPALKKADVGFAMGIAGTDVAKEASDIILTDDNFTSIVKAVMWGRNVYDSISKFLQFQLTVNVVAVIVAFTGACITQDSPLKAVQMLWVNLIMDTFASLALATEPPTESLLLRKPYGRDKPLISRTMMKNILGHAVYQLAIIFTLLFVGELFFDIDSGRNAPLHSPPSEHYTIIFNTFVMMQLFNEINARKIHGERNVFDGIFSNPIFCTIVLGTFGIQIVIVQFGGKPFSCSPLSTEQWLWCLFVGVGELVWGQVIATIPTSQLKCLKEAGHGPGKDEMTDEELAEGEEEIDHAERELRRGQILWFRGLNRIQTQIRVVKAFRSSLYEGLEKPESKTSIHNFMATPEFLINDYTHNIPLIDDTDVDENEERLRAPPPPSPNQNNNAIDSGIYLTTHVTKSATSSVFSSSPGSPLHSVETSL
The experiment in a line: Ca2+-Mg2+-ATPase of microsomes from overexpressing insect cells sf9. The method in brief: as §1

No end group written: not given here.

Broadly, the Ki is the dissociation constant of the complex between target and ligand, obtained from inhibition or displacement. High values mean a looser hold on the target, low ones a stronger hold on the target. On to TAWSEVLDLLRRGGGSK-NH2 [caloxin 1c2], for which the Ki on PMCA2 was 40 ± 10 µM; on PMCA1 it was 21 ± 6 µM; on PMCA4, 2.3 ± 0.3 µM; at PMCA3, 67 ± 8 µM.
